Assay results reported in ChEMBL document CHEMBL4184148 (Bioorg Med Chem Lett, 2017).

What was measured:
[1] = test system: Tyrosine-protein kinase ABL1 (Homo sapiens), P00519 [M351T]; assay: Binding affinity to human phosphorylated ABL1 M351T mutant (S229 to K512 residues) expressed in HEK293 cells at 1 uM by Kinomescan method relative to control; type: cell-based
[2] = target: Tyrosine-protein kinase ABL2 (Homo sapiens) (UniProt P42684); assay: Binding affinity to wild-type human ABL2 (A248 to G542 residues) expressed in Escherichia coli BL21 at 1 uM by Kinomescan method relative to control
[3] = target: Calcium/calmodulin-dependent protein kinase type 1G (Homo sapiens) (UniProt Q96NX5); assay: Binding affinity to wild-type human partial length CAMK1G (M1 to A342 residues) expressed in Escherichia coli BL21 at 1 uM by Kinomescan method relative to control
[4] = target: Calcium/calmodulin-dependent protein kinase type II subunit delta (Homo sapiens) (UniProt Q13557); assay: Binding affinity to wild-type human partial length CAMK2D (M1 to E329 residues) expressed in Escherichia coli BL21 at 1 uM by Kinomescan method relative to control
Chain of Calcium/calmodulin-dependent protein kinase type II subunit delta (Homo sapiens) (Q13557 whole entry, the tested form may be a part): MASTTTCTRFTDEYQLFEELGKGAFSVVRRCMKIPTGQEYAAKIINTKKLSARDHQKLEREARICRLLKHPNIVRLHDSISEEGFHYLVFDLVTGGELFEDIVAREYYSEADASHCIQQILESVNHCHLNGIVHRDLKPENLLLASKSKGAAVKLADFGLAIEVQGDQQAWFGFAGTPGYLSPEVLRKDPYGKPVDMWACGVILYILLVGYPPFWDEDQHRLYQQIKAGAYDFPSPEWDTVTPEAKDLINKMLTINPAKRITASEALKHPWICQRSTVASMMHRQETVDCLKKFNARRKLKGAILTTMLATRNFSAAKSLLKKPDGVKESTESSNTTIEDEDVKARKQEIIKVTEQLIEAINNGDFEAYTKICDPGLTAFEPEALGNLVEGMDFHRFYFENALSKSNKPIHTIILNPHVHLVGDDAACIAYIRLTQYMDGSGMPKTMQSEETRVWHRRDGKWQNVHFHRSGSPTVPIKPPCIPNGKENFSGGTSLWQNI

[5] = target: Cyclin-dependent kinase 11B (Homo sapiens) (UniProt P21127); assay: Binding affinity to wild-type human partial length CDC2L1 (P353 to G692 residues) expressed in Escherichia coli BL21 at 1 uM by Kinomescan method relative to control
[6] = target: Cyclin-dependent kinase 5 (Homo sapiens) (UniProt Q00535); assay: Binding affinity to wild-type human full length CDK5 (M1 to P292 residues) expressed in Escherichia coli BL21 at 1 uM by Kinomescan method relative to control
Chain of Cyclin-dependent kinase 5 (Homo sapiens) (Q00535 whole entry, looked up, the tested form may be a part): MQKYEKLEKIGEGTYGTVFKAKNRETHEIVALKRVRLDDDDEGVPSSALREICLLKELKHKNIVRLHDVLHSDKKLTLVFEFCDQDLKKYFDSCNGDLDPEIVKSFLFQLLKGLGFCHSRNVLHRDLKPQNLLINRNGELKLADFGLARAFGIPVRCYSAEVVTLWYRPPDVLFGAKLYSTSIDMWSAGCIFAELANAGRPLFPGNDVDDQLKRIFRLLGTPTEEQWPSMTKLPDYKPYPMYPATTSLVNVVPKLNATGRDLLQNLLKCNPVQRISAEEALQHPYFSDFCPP
Summary of the method: (§1)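 Run as one kinome-wide competition binding panel with each compound at a single fixed concentration. Results were plotted as a kinome-wide selectivity map.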

[7] = target: Cyclin-dependent kinase-like 3 (Homo sapiens) (UniProt Q8IVW4); assay: Binding affinity to wild-type human partial length CDKL3 (M1 to D327 residues) expressed in Escherichia coli BL21 at 1 uM by Kinomescan method relative to control
Chain of Cyclin-dependent kinase-like 3 (Homo sapiens) (Q8IVW4 whole entry, looked up, the tested form may be a part, canonical isoform): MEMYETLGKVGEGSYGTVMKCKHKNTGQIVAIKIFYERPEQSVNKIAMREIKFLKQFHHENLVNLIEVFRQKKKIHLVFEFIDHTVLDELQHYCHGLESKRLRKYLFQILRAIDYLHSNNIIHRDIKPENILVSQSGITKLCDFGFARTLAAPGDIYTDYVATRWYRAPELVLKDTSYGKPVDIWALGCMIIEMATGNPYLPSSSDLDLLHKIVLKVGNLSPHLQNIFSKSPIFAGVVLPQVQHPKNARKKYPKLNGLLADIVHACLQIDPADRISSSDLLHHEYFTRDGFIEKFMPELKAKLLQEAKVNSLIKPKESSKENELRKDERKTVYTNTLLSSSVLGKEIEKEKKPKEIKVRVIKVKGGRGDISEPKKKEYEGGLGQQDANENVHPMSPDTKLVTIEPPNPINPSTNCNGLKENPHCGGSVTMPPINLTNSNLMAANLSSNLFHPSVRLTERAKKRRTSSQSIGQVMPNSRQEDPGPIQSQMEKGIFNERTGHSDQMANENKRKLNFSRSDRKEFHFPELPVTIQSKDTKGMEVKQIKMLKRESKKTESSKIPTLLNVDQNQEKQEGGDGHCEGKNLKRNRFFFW

[8] = target: Casein kinase I isoform gamma-3 (Homo sapiens) (UniProt Q9Y6M4); assay: Binding affinity to wild-type human full length CSNK1G3 (M1 to K447 residues) expressed in Escherichia coli BL21 at 1 uM by Kinomescan method relative to control; summary of the method: as §1
Chain of Casein kinase I isoform gamma-3 (Homo sapiens) (Q9Y6M4 whole entry, looked up, the tested form may be a part, canonical isoform): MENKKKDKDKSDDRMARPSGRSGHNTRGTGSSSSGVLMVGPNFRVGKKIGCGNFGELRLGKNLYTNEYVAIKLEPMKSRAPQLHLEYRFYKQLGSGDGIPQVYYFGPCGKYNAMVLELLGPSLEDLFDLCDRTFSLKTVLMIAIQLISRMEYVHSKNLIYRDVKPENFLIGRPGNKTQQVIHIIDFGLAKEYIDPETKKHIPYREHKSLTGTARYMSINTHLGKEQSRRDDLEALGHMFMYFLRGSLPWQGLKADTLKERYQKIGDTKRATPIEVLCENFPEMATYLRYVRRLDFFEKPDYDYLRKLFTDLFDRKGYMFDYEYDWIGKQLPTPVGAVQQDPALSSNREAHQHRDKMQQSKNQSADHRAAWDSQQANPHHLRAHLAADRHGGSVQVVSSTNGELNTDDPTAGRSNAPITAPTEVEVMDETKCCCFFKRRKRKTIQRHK

[9] = target: Serine/threonine-protein kinase 17A (Homo sapiens) (UniProt Q9UEE5); assay: Binding affinity to wild-type human partial length DRAK1 (R32 to E363 residues) expressed in Escherichia coli BL21 at 1 uM by Kinomescan method relative to control
[10] = target: Eukaryotic translation initiation factor 2-alpha kinase 1 (Homo sapiens) (UniProt Q9BQI3); assay: Binding affinity to wild-type human partial length EIF2AK1 (Q147 to E603 residues) expressed in HEK293 cells at 1 uM by Kinomescan method relative to control; type: cell-based
[11] = target: Ephrin type-A receptor 5 (Homo sapiens) (UniProt P54756); assay: Binding affinity to wild-type human partial length EPHA5 (T627 to V930 residues) expressed in Escherichia coli BL21 at 1 uM by Kinomescan method relative to control
[12] = target: Mitogen-activated protein kinase 7 (Homo sapiens) (UniProt Q13164); assay: Binding affinity to wild-type human partial length ERK5 (M1 to A409 residues) expressed in Escherichia coli BL21 at 1 uM by Kinomescan method relative to control
[13] = target: Receptor-type tyrosine-protein kinase FLT3 (Homo sapiens) (UniProt P36888); assay: Binding affinity to wild-type human partial length autoinhibited FLT3 (H564 to Y969 residues) expressed in HEK293 cells at 1 uM by Kinomescan method relative to control; type: cell-based; parameters: scale not given: the % may be the effect or the level left
[14] = test system: Receptor-type tyrosine-protein kinase FLT3 (Homo sapiens), P36888 [K663Q]; assay: Binding affinity to human partial length FLT3 K663Q mutant (V592 to Y969 residues) expressed in Escherichia coli BL21 at 1 uM by Kinomescan method relative to control
[15] = target: Glycogen synthase kinase-3 alpha (Homo sapiens) (UniProt P49840); assay: Binding affinity to wild-type human full length GSK3A (M1 to S483 residues) expressed in Escherichia coli BL21 at 1 uM by Kinomescan method relative to control; summary of the method: as §1
[16] = target: Glycogen synthase kinase-3 beta (Homo sapiens) (UniProt P49841); assay: Binding affinity to wild-type human full length GSK3B (M1 to T433 residues) expressed in HEK293 cells at 1 uM by Kinomescan method relative to control; type: cell-based; summary of the method: as §1
Chain of Glycogen synthase kinase-3 beta (Homo sapiens) (P49841 whole entry, looked up, the tested form may be a part): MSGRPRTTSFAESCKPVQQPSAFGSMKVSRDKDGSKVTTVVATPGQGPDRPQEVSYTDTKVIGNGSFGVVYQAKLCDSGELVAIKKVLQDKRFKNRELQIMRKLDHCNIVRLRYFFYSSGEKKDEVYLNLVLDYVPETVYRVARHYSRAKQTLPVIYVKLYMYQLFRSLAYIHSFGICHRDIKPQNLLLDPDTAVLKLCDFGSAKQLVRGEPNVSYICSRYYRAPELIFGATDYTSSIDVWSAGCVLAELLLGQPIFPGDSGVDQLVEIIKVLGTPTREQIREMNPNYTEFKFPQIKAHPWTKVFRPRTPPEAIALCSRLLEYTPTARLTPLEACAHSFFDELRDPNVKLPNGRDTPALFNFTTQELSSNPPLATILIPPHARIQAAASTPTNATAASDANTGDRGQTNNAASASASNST

[17] = test system: Mast/stem cell growth factor receptor Kit (Homo sapiens), P10721 [A829P]; assay: Binding affinity to human partial length KIT A829P mutant (I571 to D952 residues) expressed in HEK293 cells at 1 uM by Kinomescan method relative to control; type: cell-based
[18] = test system: Mast/stem cell growth factor receptor Kit (Homo sapiens), P10721 [D816V]; assay: Binding affinity to human partial length KIT D816V mutant (I571 to D952 residues) expressed in Escherichia coli BL21 at 1 uM by Kinomescan method relative to control
[19] = target: Mitogen-activated protein kinase kinase kinase 13 (Homo sapiens) (UniProt O43283); assay: Binding affinity to wild-type human full length LZK (M1 to W966 residues) expressed in HEK293 cells at 1 uM by Kinomescan method relative to control; type: cell-based; summary of the method: as §1
Chain of Mitogen-activated protein kinase kinase kinase 13 (Homo sapiens) (O43283 whole entry, the tested form may be a part): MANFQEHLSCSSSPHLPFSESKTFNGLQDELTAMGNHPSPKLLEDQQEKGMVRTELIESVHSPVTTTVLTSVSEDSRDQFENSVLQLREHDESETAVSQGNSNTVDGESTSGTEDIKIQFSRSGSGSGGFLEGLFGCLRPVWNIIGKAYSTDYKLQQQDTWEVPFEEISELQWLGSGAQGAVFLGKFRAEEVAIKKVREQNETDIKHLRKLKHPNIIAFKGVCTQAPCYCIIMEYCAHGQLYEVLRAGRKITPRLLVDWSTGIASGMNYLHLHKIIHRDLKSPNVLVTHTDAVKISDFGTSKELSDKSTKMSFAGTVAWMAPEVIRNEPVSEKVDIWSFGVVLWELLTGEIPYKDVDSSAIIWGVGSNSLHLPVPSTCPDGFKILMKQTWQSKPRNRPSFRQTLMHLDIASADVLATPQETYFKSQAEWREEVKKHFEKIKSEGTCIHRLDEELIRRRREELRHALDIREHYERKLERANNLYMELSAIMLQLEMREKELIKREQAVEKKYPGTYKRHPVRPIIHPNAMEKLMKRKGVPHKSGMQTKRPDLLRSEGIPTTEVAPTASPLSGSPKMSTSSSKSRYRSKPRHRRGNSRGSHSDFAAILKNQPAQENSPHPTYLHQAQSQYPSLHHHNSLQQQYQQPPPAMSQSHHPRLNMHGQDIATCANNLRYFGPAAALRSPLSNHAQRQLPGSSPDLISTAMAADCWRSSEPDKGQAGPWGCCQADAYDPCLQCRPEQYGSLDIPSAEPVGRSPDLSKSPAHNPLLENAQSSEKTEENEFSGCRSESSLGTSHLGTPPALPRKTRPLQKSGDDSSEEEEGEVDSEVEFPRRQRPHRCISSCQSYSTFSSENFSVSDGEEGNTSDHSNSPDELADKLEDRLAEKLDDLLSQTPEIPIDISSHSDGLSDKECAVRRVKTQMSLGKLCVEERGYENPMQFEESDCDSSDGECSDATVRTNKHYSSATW

[20] = target: Serine/threonine-protein kinase OSR1 (Homo sapiens) (UniProt O95747); assay: Binding affinity to wild-type human full length OSR1 (M1 to S527 residues) expressed in HEK293 cells at 1 uM by Kinomescan method relative to control; type: cell-based
Summary of the method: (§2)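 Kinome-wide competition binding panel run by an outside provider, with each compound tested at a single concentration. Activity is read against the kinase panel.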

[21] = target: Calcium-dependent protein kinase 1 (Plasmodium falciparum) (UniProt P62344); assay: Binding affinity to wild-type Plasmodium falciparum full length CDPK1 (M1 to S524 residues) expressed in HEK293 cells at 1 uM by Kinomescan method relative to control; type: cell-based
Chain of Calcium-dependent protein kinase 1 (Plasmodium falciparum) (P62344 2-524 limits assumed): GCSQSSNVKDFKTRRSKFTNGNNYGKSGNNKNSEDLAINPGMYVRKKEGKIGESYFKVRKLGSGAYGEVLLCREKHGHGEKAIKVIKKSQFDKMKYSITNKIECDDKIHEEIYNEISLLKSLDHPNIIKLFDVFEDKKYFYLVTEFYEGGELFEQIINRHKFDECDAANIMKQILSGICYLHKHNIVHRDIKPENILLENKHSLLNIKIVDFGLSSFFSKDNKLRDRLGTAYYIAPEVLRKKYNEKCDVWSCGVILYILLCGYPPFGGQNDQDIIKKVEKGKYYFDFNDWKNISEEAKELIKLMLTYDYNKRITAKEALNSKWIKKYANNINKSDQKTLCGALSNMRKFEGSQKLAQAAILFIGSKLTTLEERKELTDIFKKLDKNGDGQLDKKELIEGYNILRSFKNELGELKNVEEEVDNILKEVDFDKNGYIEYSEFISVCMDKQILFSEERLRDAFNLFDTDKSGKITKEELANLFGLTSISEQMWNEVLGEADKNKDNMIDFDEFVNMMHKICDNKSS

[22] = target: Ribosomal protein S6 kinase alpha-1 (Homo sapiens) (UniProt Q15418); assay: Binding affinity to wild-type human partial length N-terminal RSK1 Kinase domain 1 (M1 to E388 residues) expressed in Escherichia coli BL21 at 1 uM by Kinomescan method relative to control
Chain of Ribosomal protein S6 kinase alpha-1 (Homo sapiens) (Q15418 whole entry, the tested form may be a part): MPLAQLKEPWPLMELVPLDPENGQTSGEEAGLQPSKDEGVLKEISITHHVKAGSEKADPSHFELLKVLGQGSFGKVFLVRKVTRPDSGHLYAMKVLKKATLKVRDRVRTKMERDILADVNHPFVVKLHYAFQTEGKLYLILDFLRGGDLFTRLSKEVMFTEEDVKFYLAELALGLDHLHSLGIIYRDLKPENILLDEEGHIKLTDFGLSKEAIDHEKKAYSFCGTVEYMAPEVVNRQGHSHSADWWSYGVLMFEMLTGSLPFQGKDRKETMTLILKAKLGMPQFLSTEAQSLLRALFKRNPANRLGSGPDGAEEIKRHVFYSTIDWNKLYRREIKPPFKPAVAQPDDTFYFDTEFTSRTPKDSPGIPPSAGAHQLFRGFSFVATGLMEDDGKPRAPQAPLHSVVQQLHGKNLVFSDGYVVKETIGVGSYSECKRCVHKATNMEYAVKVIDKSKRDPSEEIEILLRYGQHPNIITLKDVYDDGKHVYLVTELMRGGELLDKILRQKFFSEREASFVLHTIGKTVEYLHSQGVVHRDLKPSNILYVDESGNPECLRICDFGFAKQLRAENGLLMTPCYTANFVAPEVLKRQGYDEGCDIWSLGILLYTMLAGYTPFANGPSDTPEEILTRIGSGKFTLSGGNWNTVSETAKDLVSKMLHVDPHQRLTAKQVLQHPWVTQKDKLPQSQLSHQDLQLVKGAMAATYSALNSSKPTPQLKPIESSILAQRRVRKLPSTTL

[23] = target: Serine/threonine-protein kinase TNNI3K (Homo sapiens) (UniProt Q59H18); assay: Binding affinity to wild-type human full length TNNI3K (M1 to S835 residues) expressed in Escherichia coli BL21 at 1 uM by Kinomescan method relative to control; summary of the method: as §2
[24] = target: Testis-specific serine/threonine-protein kinase 1 (Homo sapiens) (UniProt Q9BXA7); assay: Binding affinity to wild-type human full length TSSK1B (M1 to Q367 residues) expressed in Escherichia coli BL21 at 1 uM by Kinomescan method relative to control; summary of the method: as §2
Chain of Testis-specific serine/threonine-protein kinase 1 (Homo sapiens) (Q9BXA7 whole entry, the tested form may be a part): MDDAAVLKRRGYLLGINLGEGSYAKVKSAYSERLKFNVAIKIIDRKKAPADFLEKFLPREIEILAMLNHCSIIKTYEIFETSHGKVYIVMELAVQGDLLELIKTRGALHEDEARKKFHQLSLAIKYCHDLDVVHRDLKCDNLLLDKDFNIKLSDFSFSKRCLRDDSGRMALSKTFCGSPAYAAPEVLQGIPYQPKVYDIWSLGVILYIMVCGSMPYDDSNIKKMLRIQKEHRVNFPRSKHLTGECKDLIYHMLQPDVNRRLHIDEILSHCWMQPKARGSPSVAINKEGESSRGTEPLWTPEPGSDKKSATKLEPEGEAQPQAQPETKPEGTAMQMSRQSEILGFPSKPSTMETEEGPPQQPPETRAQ

[25] = target: Serine/threonine-protein kinase ULK1 (Homo sapiens) (UniProt O75385); assay: Binding affinity to wild-type human partial length ULK1 (M1 to T309 residues) expressed in HEK293 cells at 1 uM by Kinomescan method relative to control; type: cell-based

Compound | Activity [1] [%] | Activity [2] [%] | Activity [3] [%] | Activity [4] [%] | Activity [5] [%] | Activity [6] [%] | Activity [7] [%] | Activity [8] [%] | Activity [9] [%] | Activity [10] [%] | Activity [11] [%] | Activity [12] [%] | Activity [13] [%] | Activity [14] [%] | Activity [15] [%] | Activity [16] [%] | Activity [17] [%] | Activity [18] [%] | Activity [19] [%] | Activity [20] [%] | also measured
CCC(=O)Nc1ccc(C(=O)Nc2ccc(Nc3ncc4c(n3)N(C)c3ccc(C)cc3C(=O)N4C)cc2)cc1 | 100 | 78 | 100 | 99 | 100 | 87 | 95 | 97 | 100 | 93 | 94 | 97 | 85 | 81 | 100 | 82 | 54 | 91 | 82 | 90 | Activity [21]: 74%; Activity [22]: 94%; Activity [23]: 100%; Activity [24]: 89%; Activity [25]: 91%
C=CC(=O)Nc1ccc(C(=O)Nc2ccc(Nc3ncc4c(n3)N(C)c3ccc(C)cc3C(=O)N4C)cc2)cc1 | 95 | 95 | 100 | 100 | 97 | 99 | 98 | 100 | 93 | 100 | 100 | 86 | 84 | 99 | 100 | 92 | 99 | 88 | 87 | 99 | Activity [21]: 100%; Activity [22]: 100%; Activity [23]: 77%; Activity [24]: 100%; Activity [25]: 79%
